Shown are actives, neighbours in structure and some others; about 1.3% of the full set was active somewhere.
NR2E3 ag-1: activates human NR2E3 receptor; Q9Y5X4; CHO-S Gal4-NCOR/VP16-NR2E3 two-hybrid, luciferase; inhibition of corepressor binding, % at 3.98 µM; actives 0.35% (n = 360,000);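 active = inhibition above the mean of all tested compounds plus 3 SD, cut at about 70% in these data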;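 note: 0% = DMSO with NR2E3 transfected cells and 100% = cells lacking NR2E3 construct; higher means lower luciferase signal from less NR2E3 corepressor binding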
Furin inh: human furin inhibition; P09958; purified furin, fluorogenic substrate cleavage; inhibition, % at 20 µM or 30 µM; actives 0.061% (n = 220,000); in the data active = inhibition above about 25%
JMJD2C inh: inhibitors of human GASC-1 (JMJD2C) demethylase. GST-JMJD2C(1-420) H3K9me3 demethylation, DELFIA europium. inhibition, % at 2.35 µM. actives 0.069% (n = 330,000). AID 2099;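 active = more than half of a compound's replicate wells show inhibition beyond 50%, single wells judged on their own value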;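 note: signal counts dimethyl H3K9 product captured on neutravidin plate; 0% = median of DMSO wells and 100% = 0.3 times that DMSO median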
Target sequence (Q9H3R0 1-420 limits assumed): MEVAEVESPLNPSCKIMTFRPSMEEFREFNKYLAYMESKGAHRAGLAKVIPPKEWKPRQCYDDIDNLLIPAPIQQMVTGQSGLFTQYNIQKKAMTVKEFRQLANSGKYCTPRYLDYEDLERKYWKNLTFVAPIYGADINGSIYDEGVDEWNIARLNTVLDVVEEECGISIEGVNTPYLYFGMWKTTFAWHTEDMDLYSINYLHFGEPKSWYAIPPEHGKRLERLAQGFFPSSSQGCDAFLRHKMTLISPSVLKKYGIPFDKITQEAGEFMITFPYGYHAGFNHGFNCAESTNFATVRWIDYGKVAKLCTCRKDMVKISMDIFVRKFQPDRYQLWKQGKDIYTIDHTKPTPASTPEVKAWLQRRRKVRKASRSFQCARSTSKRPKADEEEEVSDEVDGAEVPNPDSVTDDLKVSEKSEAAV
NR2E3 ag-2: agonists of human nuclear receptor NR2E3; GST-NR2E3/biotin-RetCOR TR-FRET, 1536-well; inhibition of corepressor binding, % at 4.78 µM; actives 0.12% (n = 320,000);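 active = percent inhibition above the cutoff of mean plus 3 SD of all tested compounds, set per screening campaign, cut at about 20% in these data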;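 note: 0% = DMSO wells and 100% = biotin wells as full block of FRET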
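System: GST-tagged NR2E3 plus biotinylated RetCOR corepressor; Amount: 1.35 nM GST-tagged NR2E3 final; Dosing: single nominal compound dose of 4.8 µM; Schedule: 5 h incubation at 4 °C; Technique: TR-FRET with europium anti-GST and streptavidin-D2, 340 nm excitation; Controls: biotin wells as high control, 0.6% DMSO wells as low control.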
PGE2 EP2 inh: blocks the human prostaglandin E2 receptor EP2; actives 0.52% (n = 260,000); P43116; AID 1422; C6 glioma cells expressing human EP2, cAMP TR-FRET; cells stimulated with saturating PGE2; inhibition, % at 25 µM;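 active = percent inhibition above 40 after rounding to a whole number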;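 note: rat C6 glioma host cells with rolipram phosphodiesterase inhibitor present; the protocol text gives 20 µM as final concentration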
EP2 mod: EP2 receptor (human) modulation; EP2-expressing cells, cAMP HTRF FRET, PGE2 co-stimulation; induction, % at 25 µM; actives 0.83% (n = 260,000); AID 940;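 active = compounds whose cAMP rise, as percent of the full-agonist control response, exceeds 60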;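 note: rat C6 glioma line stably carrying human EP2 under a CMV promoter; the protocol text gives 20 µM as final concentration; 100% = response of wells given 1 µM PGE2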
The depositor's hits bear a star; . = not tested or not shown; ! = repeats disagree.

SMILES | NR2E3 ag-1 | Furin inh | JMJD2C inh | NR2E3 ag-2 | PGE2 EP2 inh | EP2 mod
Cc1ccc(N2C(=O)c3ccccc3C2=O)cc1 | -31 | -28 | -3 | 4 | 9 | 10
Cc1ccc(C(=N)c2ccccc2Cc2cccc3ccccc23)c2ccccc12 | . | . | . | . | 40* | 39
NC(=O)c1ccc(N2CCN(c3ccccc3O)CC2)c([N+](=O)[O-])c1 | 16 | -5 | -6 | -5 | 6 | -77
Cc1nn(CC(=O)N2CCOCC2)c(=O)c2cc3occc3n12 | . | . | . | . | 1 | -3
CCn1c(CCCc2nc3c([nH]2)c(=O)n(C)c(=O)n3C)nc2c1c(=O)n(C)c(=O)n2C | . | . | . | . | 45* | -4
CCOc1ccccc1NC(=O)CSc1nc(-c2ccccc2)nc2ccccc12 | . | . | . | . | 6 | 61*
Cn1c(=O)sc2cc(S(=O)(=O)N3CCCCC3CN3CCCCC3)ccc21 (stereo unspecified) | . | . | . | . | 5 | -26
Cc1ccc(-c2csc(N/N=C/c3ccco3)n2)cc1 | -11 | -10 | -4 | 1 | 4 | -5
O=c1oc2ccccc2c(O)c1/C=N/c1nc(-c2ccc(O)c(O)c2)cs1 | . | . | . | . | 41* | 36
O=[N+]([O-])c1nn(-c2ccc3c(c2)OCCO3)n(O)c1=Nc1ccc(Cl)cc1 | 86* | -7 | 2 | 6 | 4 | -34
Cc1ccc2ccccc2c1CSc1nc(N)nc2c1ncn2CC(C)C | 21 | . | . | . | 57* | -24
CCC1Sc2ccc(S(=O)(=O)CCC(=O)Nc3ccc(C(=O)OC)cc3)cc2NC1=O (stereo unspecified) | -9 | . | -2 | 1 | . | .
CCOP1(=O)OCC2OC(n3cnc4c(N)ncnc43)C(O)C2O1 (stereo unspecified) | -1 | -25 | -1 | 1 | 5 | 104*
Nc1nc(Nc2ccccc2F)nc(NCc2ccccc2)c1[N+](=O)[O-] | -18 | -14 | -2 | 3 | 6 | 76*
COc1ccc(C)cc1NC(=O)CSc1nc(C)nc2sc(C)c(C)c12 | . | . | . | . | 9 | 57
CC(=O)Nc1ccc(S(=O)(=O)N2C3CCCC2CC(NC(=O)c2ccccc2)C3)cc1 (stereo unspecified) | . | . | . | . | 12 | -45
CC(C)(C)[C@@H]1C=C(C(=O)O)O[C@H](OCCCCO)C1 | -17 | . | -6 | 2 | -8 | .
COc1ccc(Nc2nc3c(C)cccn3c(=O)c2C=NCc2ccccc2)cc1 | 22 | -8 | -3 | -4 | 3 | 64*
Cc1ccccc1NC(=O)CCN1CCOCC1 | . | . | . | . | 10 | 9
CC(=O)c1cn(CC(=O)N2C(C)CCCC2C)c2ccccc12 (stereo unspecified) | . | . | . | . | 19 | -108
C#CCOCCOCCOCCNc1nc(N2CCN(C(=O)[C@H](CCCCN)n3cc([C@@H](N)[C@H](C)CC)nn3)CC2)nc(N2CCN(C(=O)[C@H](CCC(=O)O)n3cc([C@@H](N)CCSC)nn3)CC2)n1 | -40 | . | 52* | . | . | .
c1ccc2c(c1)nc(N1CCCCC1)c1ccccc12 | -16 | -7 | 5 | 0 | 10 | 68*
O=C(NCc1nc2ccccc2[nH]1)C12CC3CC(CC(C3)C1)C2 | . | . | . | . | 8 | -80
O=C(NCCn1nc(-c2cccs2)ccc1=O)C1CCCCC1 | . | . | . | . | . | -29
CC(C)(C)c1cccc(P(=O)(c2ccccc2)c2ccccc2)c1O | 16 | -6 | -1 | 3 | 12 | 66*
SMILES | NR2E3 ag-1 | Furin inh | JMJD2C inh | NR2E3 ag-2 | PGE2 EP2 inh | EP2 mod
CCOC(=O)c1ccc2c(c1)n(CC)c(/C=C/N(C)c1ccccc1)[n+]2CC | -27 | 12 | -7 | -2 | 8 | -25
O=C(O)c1c(Cl)c(Cl)c(Cl)c(Cl)c1C(=O)Nc1ccc2cn[nH]c2c1 | . | . | . | . | 58* | -4
Cc1ccc(-c2cc(N)c(=O)n(C(C)C(=O)NC3CCCCCCC3)n2)s1 (stereo unspecified) | . | . | . | . | 5 | -4
COc1nc(C)nc(C)c1Oc1ccc(Cl)cc1Cl | -18 | -16 | 0 | 1 | 2 | 65*
CCOC(=O)Cn1nnnc1C(CC)N(Cc1cc2cc(C)cc(C)c2[nH]c1=O)C1CCCC1 (stereo unspecified) | . | . | . | . | 16 | -6
CCOC(=O)c1cccc(NC(=O)CSc2ncc(C(=O)OCC)c(N)n2)c1 | . | . | . | . | 9 | 0
CCc1ccc2nc(SCC(=O)OC(C)C)c(C#N)cc2c1 | . | . | . | . | 15 | -23
COc1ccc(-n2c(SCC(=O)Nc3cccc(C(C)=O)c3)nc3sc(C)c(C)c3c2=O)cc1 | . | . | . | . | 5 | 10
CCc1ccc2[nH]c(=O)c(C(c3nnnn3Cc3ccco3)N3CCC(C)CC3)cc2c1 (stereo unspecified) | -26 | -18 | -1 | -1 | 3 | 61*
O=C(Nc1cccc([N+](=O)[O-])c1)c1ccc2nc(N3C(=O)CCC3=O)sc2c1 | -11 | -35 | 7 | 0 | 85* | -38
Cc1ccc(C)c(S(=O)(=O)NCc2ccncc2)c1 | 13 | -18 | -12 | 9 | 5 | -11
Cc1ccc(C2(SCC(N)C(=O)O)c3ccccc3-c3ccccc32)cc1 (stereo unspecified) | 2 | . | . | . | . | .
CC(=O)c1ccc(Oc2cc(C)nc(NCc3ccccc3)n2)cc1 | -12 | -7 | -1 | 5 | 7 | 15
CCCCn1c(=O)[nH]c(=O)c2c1nc(-c1cc(Cl)c(OC)c(OC)c1)n2C | -1 | . | 52* | 2 | . | .
Cc1cc(NS(=O)(=O)c2ccc(NC(=S)NC(=O)c3ccc(F)cc3)cc2)no1 | 7 | 1 | -1 | 1 | 46*! | -142
O=C(O)c1cccnc1Nc1ccccc1N1CCOCC1 | . | . | . | . | 12 | 0
Cc1nc2ccc(-c3nc4ccccc4o3)cc2[nH]1 | -122 | -12 | 6 | 0 | 10 | -14
Cc1cc2cc(CN(Cc3ccc4c(c3)OCO4)Cc3nnnn3C3CCCC3)c(=O)[nH]c2cc1C | -1 | -47 | -29 | 3 | 2 | 64*
CCOC(=O)c1oc2ccc(S(=O)(=O)Nc3ccc4c(c3)n(C)c(=O)n4C)cc2c1C | 77* | -21 | -7 | -3 | 4 | -19
COc1ccc(OC)c(NC(=O)CSc2nnc(-c3ccccc3O)o2)c1 | . | . | . | . | 6 | 5
CCN(Cc1ccccc1)C(c1ccc(Cl)cc1)c1nnnn1C(C)(C)C (stereo unspecified) | -1 | -23 | 8 | 0 | 3 | 31
CN(C)c1ccc(C(=C2C=CC(=[N+](C)C)C=C2)c2ccccc2)cc1 | . | . | . | . | 81* | 11
O=C1[C@@H]2[C@H](C(=O)N1CN1CCSCC1)[C@H]1[C@@H]3C=C[C@@H]([C@@H]4C(=O)N(CN5CCSCC5)C(=O)[C@@H]34)[C@@H]21 | . | . | . | . | 45* | 15
CCc1ccc2[nH]c(=O)c(C(c3nnnn3Cc3ccccc3)N3CCCc4ccccc43)cc2c1 (stereo unspecified) | . | . | . | . | 15 | 66*
O=C(Cc1n[nH]c(=O)c2ccccc12)OCC(=O)N(Cc1ccccc1)Cc1ccccc1 | -20 | -5 | 12 | 3 | 8 | 63*
Cc1nc(CC(=O)c2ccc(O)cc2O)cs1 | 1 | -26 | 1 | -1 | 6 | 3
CC(C)(C)c1nc2ccccc2c2nn(CC(=O)N3CCCC3)c(=O)n12 | . | . | . | . | 9 | -51
CC1=C(C(=O)Nc2ccccc2C)C(c2cccs2)C2=C(CC(C)(C)CC2=O)N1 (stereo unspecified) | . | . | . | . | 8 | 6
COc1cccc2c1C(=O)c1c(O)c3c(c(O)c1C2=O)C[C@](O)(C(=O)CO)C[C@@H]3O[C@@H]1C[C@H](N)[C@@H](O)[C@H](C)O1 | . | . | . | . | 40* | 31
